Reference: ChEMBL document CHEMBL5058577, “EUbOPEN Chemogenomics Library 2 (Multiplex)” (2022)

Test system: HEK-293T
Experiment: Multiplex assay against HEK293T
Format: toxicity, cell-based
Conditions: human
Method in brief: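 With compound added, live cells were imaged on a CQ1 microscope at 37°C and 5% CO2; staining with Hoechst33342, BioTracker Green Microtubule Cytoskeleton Dye, MitoTracker Red and Annexin V Alexa Fluor 680 had been done at seeding. The CellPathfinder machine-learning gating scheme split cells into Hoechst high-intensity objects or normal cells, normal cells into healthy, pyknosed or fragmented nuclei, and pyknosed cells into mitotic or apoptotic. The tubulin, mitochondrial-mass and membrane-permeability phenotypes are per cents of healthy-nucleus cells.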

[1] = 12 h, 1 µM, compound concentration 1 uM, replicate 1
[2] = 12 h, 1 µM, compound concentration 1 uM, replicate 2
[3] = 12 h, 10 µM, compound concentration 10 uM, replicate 1
[4] = 12 h, 10 µM, compound concentration 10 uM, replicate 2
[5] = 24 h, 1 µM, compound concentration 1 uM, replicate 1
[6] = 24 h, 1 µM, compound concentration 1 uM, replicate 2
[7] = 24 h, 10 µM, compound concentration 10 uM, replicate 1
[8] = 24 h, 10 µM, compound concentration 10 uM, replicate 2
[9] = 48 h, 1 µM, compound concentration 1 uM, replicate 1
[10] = 48 h, 1 µM, compound concentration 1 uM, replicate 2
[11] = 48 h, 10 µM, compound concentration 10 uM, replicate 1
[12] = 48 h, 10 µM, compound concentration 10 uM, replicate 2

## CC(=O)Nc1cccc2c1c(Sc1ccc(Cl)cc1)c(C)n2CC(=O)O [AZD1981]
[1]
  Population Apoptotic (%): 37%
  Population Fragmented Nuclei (%): 6%
  Population Healthy Nuclei (%): 81%
  Population Hoechst High Intensity Objects (%): 6%
  Population Membrane Permeable-Phenotype (%): 0%
  Population Mitochondria Different-Phenotype (%): 46%
  Population Mitotic Cells (%): 62%
  Population Normal (%): 93%
  Population Pyknosed Nuclei (%): 11%
  Population Tubulin-Different-Phenotype (%): 28%
  Total Cell Count: 405
[2]
  Population Apoptotic (%): 60%
  Population Fragmented Nuclei (%): 5%
  Population Healthy Nuclei (%): 80%
  Population Hoechst High Intensity Objects (%): 8%
  Population Mitochondria Different-Phenotype (%): 57%
  Population Mitotic Cells (%): 40%
  Population Normal (%): 91%
  Population Pyknosed Nuclei (%): 13%
  Population Tubulin-Different-Phenotype (%): 18%
  Total Cell Count: 314
[3]
  Population Apoptotic (%): 38%
  Population Fragmented Nuclei (%): 8%
  Population Healthy Nuclei (%): 78%
  Population Hoechst High Intensity Objects (%): 7%
  Population Membrane Permeable-Phenotype (%): 0%
  Population Mitochondria Different-Phenotype (%): 44%
  Population Mitotic Cells (%): 61%
  Population Normal (%): 92%
  Population Pyknosed Nuclei (%): 12%
  Population Tubulin-Different-Phenotype (%): 29%
  Total Cell Count: 403
[4]
  Population Apoptotic (%): 60%
  Population Fragmented Nuclei (%): 6%
  Population Healthy Nuclei (%): 77%
  Population Hoechst High Intensity Objects (%): 15%
  Population Mitochondria Different-Phenotype (%): 60%
  Population Mitotic Cells (%): 39%
  Population Normal (%): 84%
  Population Pyknosed Nuclei (%): 15%
  Population Tubulin-Different-Phenotype (%): 26%
  Total Cell Count: 318
[5]
  Population Apoptotic (%): 20%
  Population Fragmented Nuclei (%): 9%
  Population Healthy Nuclei (%): 80%
  Population Hoechst High Intensity Objects (%): 2%
  Population Membrane Permeable-Phenotype (%): 0%
  Population Mitochondria Different-Phenotype (%): 33%
  Population Mitotic Cells (%): 79%
  Population Normal (%): 97%
  Population Pyknosed Nuclei (%): 9%
  Population Tubulin-Different-Phenotype (%): 23%
  Total Cell Count: 568
[6]
  Population Apoptotic (%): 54%
  Population Fragmented Nuclei (%): 7%
  Population Hoechst High Intensity Objects (%): 9%
  Population Mitochondria Different-Phenotype (%): 42%
  Population Mitotic Cells (%): 45%
  Population Normal (%): 90%
  Population Pyknosed Nuclei (%): 11%
  Population Tubulin-Different-Phenotype (%): 16%
  Total Cell Count: 398
[7]
  Population Apoptotic (%): 40%
  Population Fragmented Nuclei (%): 7%
  Population Healthy Nuclei (%): 79%
  Population Hoechst High Intensity Objects (%): 4%
  Population Membrane Permeable-Phenotype (%): 0%
  Population Mitochondria Different-Phenotype (%): 28%
  Population Mitotic Cells (%): 59%
  Population Normal (%): 95%
  Population Pyknosed Nuclei (%): 13%
  Population Tubulin-Different-Phenotype (%): 25%
  Total Cell Count: 526
[8]
  Population Apoptotic (%): 59%
  Population Fragmented Nuclei (%): 8%
  Population Healthy Nuclei (%): 81%
  Population Hoechst High Intensity Objects (%): 12%
  Population Mitochondria Different-Phenotype (%): 45%
  Population Mitotic Cells (%): 40%
  Population Normal (%): 87%
  Population Pyknosed Nuclei (%): 9%
  Population Tubulin-Different-Phenotype (%): 19%
  Total Cell Count: 387
[9]
  Population Apoptotic (%): 21%
  Population Fragmented Nuclei (%): 15%
  Population Healthy Nuclei (%): 78%
  Population Hoechst High Intensity Objects (%): 1%
  Population Membrane Permeable-Phenotype (%): 1%
  Population Mitochondria Different-Phenotype (%): 18%
  Population Mitotic Cells (%): 78%
  Population Normal (%): 98%
  Population Pyknosed Nuclei (%): 6%
  Population Tubulin-Different-Phenotype (%): 10%
  Total Cell Count: 908
[10]
  Population Apoptotic (%): 38%
  Population Fragmented Nuclei (%): 13%
  Population Healthy Nuclei (%): 79%
  Population Hoechst High Intensity Objects (%): 3%
  Population Mitochondria Different-Phenotype (%): 20%
  Population Mitotic Cells (%): 61%
  Population Normal (%): 96%
  Population Tubulin-Different-Phenotype (%): 12%
  Total Cell Count: 570
[11]
  Population Apoptotic (%): 37%
  Population Fragmented Nuclei (%): 14%
  Population Healthy Nuclei (%): 78%
  Population Hoechst High Intensity Objects (%): 2%
  Population Membrane Permeable-Phenotype (%): 0%
  Population Mitochondria Different-Phenotype (%): 18%
  Population Mitotic Cells (%): 62%
  Population Normal (%): 97%
  Population Pyknosed Nuclei (%): 7%
  Population Tubulin-Different-Phenotype (%): 11%
  Total Cell Count: 751
[12]
  Population Apoptotic (%): 33%
  Population Fragmented Nuclei (%): 16%
  Population Hoechst High Intensity Objects (%): 4%
  Population Mitochondria Different-Phenotype (%): 26%
  Population Mitotic Cells (%): 66%
  Population Normal (%): 95%
  Population Pyknosed Nuclei (%): 5%
  Total Cell Count: 556
